Experimental data: ChEMBL document CHEMBL1914420, “Investigation of the pyrazinones as PDE5 inhibitors: evaluation of regioisomeric projections into the solvent region” (Bioorg Med Chem Lett, 2011)

Columns and labels:
[1] = Selectivity ratio of IC50 for PDE11 to IC50 for PDE5
Procedure, shortened: (§1)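 Fold selectivity calculated as PDE11 IC50/PDE5 IC50 or PDE6 IC50/PDE5 IC50, with IC50 values in nM.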

[2] = biological target: cGMP-specific 3',5'-cyclic phosphodiesterase (Homo sapiens, UniProt O76074); experiment: Inhibition of PDE5
[3] = Selectivity ratio of IC50 for PDE6 to IC50 for PDE5; procedure, shortened: as §1
[4] = biological target: High affinity cAMP-specific and IBMX-insensitive 3',5'-cyclic phosphodiesterase 8B (Homo sapiens, UniProt O95263); experiment: Inhibition of PDE8B
Chain of High affinity cAMP-specific and IBMX-insensitive 3',5'-cyclic phosphodiesterase 8B (O95263 whole entry): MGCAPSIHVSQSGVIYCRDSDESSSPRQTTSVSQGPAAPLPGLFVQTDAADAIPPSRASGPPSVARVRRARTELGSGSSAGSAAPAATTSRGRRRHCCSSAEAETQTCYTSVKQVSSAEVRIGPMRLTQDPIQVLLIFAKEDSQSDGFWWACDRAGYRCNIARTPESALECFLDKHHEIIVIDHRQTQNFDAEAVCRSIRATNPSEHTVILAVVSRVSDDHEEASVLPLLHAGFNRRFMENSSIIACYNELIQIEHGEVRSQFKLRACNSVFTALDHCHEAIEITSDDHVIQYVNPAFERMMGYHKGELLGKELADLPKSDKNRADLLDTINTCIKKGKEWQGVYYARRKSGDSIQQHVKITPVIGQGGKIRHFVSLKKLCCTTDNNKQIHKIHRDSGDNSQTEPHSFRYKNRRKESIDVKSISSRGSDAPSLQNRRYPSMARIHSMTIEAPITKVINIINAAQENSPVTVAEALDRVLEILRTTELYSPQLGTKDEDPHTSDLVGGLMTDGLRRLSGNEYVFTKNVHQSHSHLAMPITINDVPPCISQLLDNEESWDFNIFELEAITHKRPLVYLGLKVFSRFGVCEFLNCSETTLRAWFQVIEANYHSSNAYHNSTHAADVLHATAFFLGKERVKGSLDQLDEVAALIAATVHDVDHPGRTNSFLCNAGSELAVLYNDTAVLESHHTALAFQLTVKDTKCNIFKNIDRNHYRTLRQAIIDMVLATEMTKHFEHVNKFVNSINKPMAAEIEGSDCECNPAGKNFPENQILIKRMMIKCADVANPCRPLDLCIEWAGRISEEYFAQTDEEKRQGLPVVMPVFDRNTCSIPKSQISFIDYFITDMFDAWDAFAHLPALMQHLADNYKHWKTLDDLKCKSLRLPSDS

Rattus norvegicus [5] = experiment: Antihypertensive activity in spontaneous hypertensive rat assessed as reduction in systolic blood pressure at 20 mg/kg measured after 24 hrs; type: functional, Artery
[6] = biological target: Dual specificity calcium/calmodulin-dependent 3',5'-cyclic nucleotide phosphodiesterase 1B (Homo sapiens, UniProt Q01064); experiment: Inhibition of PDE1B
Chain of Dual specificity calcium/calmodulin-dependent 3',5'-cyclic nucleotide phosphodiesterase 1B (Q01064 whole entry): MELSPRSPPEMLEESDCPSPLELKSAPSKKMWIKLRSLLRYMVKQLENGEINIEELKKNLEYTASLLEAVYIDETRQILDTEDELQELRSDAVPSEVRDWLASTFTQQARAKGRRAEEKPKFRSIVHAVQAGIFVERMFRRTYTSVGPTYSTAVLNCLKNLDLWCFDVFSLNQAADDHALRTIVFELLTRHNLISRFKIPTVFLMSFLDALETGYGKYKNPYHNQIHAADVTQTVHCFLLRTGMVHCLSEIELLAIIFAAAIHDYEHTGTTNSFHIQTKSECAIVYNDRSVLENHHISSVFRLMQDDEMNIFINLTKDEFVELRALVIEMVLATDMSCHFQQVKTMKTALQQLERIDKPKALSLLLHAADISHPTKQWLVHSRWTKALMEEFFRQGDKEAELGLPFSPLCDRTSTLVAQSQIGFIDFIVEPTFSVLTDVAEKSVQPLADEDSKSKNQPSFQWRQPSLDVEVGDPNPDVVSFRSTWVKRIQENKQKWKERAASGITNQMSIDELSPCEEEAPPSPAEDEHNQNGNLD

CYP2C9 = CYP2C9 (Homo sapiens, UniProt P11712); experiment: Inhibition of CYP2C9 at 3 uM; type: ADME
Chain of CYP2C9 (P11712 whole entry): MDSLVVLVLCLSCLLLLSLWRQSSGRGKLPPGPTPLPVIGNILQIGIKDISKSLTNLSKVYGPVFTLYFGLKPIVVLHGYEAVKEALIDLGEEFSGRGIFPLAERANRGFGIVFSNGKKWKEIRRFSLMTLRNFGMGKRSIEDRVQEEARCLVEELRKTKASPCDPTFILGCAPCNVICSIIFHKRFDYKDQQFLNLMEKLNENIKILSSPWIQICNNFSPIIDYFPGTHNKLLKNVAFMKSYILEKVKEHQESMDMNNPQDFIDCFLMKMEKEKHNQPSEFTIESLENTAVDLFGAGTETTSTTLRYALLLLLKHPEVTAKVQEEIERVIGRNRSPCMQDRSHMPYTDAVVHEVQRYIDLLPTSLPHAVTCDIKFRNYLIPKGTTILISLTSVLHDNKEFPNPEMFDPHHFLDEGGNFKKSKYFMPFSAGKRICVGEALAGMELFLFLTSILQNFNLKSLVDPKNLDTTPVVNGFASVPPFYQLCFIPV

[7] = Clearance in dog at 2 mg/kg; type: ADME, organism-based, Canis lupus familiaris; parameters: dose 2 mg/kg; conditions: in vivo
Procedure, shortened: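 Clearance in mL/min/kg after a 2 mpk dose (n = 3) in vehicle 70% PEG400/20% 0.05 M citrate buffer/10% ethanol, pH 5.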

[8] = Clearance in rat at 2 mg/kg at pH 5; type: ADME, organism-based; parameters: dose 2 mg/kg; conditions: in vivo
[9] = biological target: cGMP-inhibited 3',5'-cyclic phosphodiesterase 3A (Homo sapiens, UniProt Q14432); experiment: Inhibition of PDE3A
Adenosine receptor A1 = biological target: T1, Adenosine receptor A1 (Homo sapiens, UniProt P30542); experiment: Inhibition of adenosine A1 receptor
T1 sequence (P30542 whole entry): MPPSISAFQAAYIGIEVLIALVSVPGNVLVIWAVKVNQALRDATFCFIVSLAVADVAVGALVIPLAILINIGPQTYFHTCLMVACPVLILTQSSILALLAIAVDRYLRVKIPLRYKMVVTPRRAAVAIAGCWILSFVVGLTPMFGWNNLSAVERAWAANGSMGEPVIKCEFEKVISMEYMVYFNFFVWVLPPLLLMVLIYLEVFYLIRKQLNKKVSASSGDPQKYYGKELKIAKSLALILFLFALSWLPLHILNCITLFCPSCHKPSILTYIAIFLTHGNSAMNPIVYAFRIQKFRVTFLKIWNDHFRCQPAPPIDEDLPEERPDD

[10] = biological target: 3',5'-cyclic-AMP phosphodiesterase 7B (Homo sapiens, UniProt Q9NP56); experiment: Inhibition of PDE7B
[11] = biological target: 3',5'-cyclic-AMP phosphodiesterase 4A (Homo sapiens, UniProt P27815); experiment: Inhibition of PDE4A
[12] = Volume of distribution in rat; type: ADME, organism-based; conditions: in vivo
CYP3A4 = CYP3A4 (Homo sapiens, UniProt P08684); experiment: Inhibition of CYP3A4 at 3 uM; type: ADME
Chain of CYP3A4 (P08684 whole entry): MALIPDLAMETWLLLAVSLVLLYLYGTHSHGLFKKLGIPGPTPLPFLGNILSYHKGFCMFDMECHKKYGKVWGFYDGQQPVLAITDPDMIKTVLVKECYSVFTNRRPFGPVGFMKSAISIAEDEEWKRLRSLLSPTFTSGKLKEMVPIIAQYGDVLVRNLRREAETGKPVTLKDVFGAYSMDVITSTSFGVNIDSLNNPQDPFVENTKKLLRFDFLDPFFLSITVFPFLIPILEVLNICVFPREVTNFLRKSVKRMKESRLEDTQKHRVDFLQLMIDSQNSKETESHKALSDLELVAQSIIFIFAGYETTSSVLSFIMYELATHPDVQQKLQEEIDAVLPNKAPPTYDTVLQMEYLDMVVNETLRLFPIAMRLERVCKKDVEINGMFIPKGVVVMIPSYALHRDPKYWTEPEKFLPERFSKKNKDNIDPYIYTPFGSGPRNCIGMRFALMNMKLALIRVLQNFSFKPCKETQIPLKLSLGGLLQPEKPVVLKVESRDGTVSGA

[13] = Metabolic stability in human liver microsomes assessed as compound remaining after 1 hr; type: ADME, Microsome; conditions: read-out: Stability
Procedure, shortened: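 Human liver microsomes; percent parent compound remaining after 1 h incubation.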

[14] = Inhibition of PDE10
[15] = biological target: 3',5'-cyclic-AMP phosphodiesterase 4C (Homo sapiens, UniProt Q08493); experiment: Inhibition of PDE4C
[16] = biological target: High affinity cAMP-specific and IBMX-insensitive 3',5'-cyclic phosphodiesterase 8A (Homo sapiens, UniProt O60658); experiment: Inhibition of PDE8A
Chain of High affinity cAMP-specific and IBMX-insensitive 3',5'-cyclic phosphodiesterase 8A (O60658 whole entry): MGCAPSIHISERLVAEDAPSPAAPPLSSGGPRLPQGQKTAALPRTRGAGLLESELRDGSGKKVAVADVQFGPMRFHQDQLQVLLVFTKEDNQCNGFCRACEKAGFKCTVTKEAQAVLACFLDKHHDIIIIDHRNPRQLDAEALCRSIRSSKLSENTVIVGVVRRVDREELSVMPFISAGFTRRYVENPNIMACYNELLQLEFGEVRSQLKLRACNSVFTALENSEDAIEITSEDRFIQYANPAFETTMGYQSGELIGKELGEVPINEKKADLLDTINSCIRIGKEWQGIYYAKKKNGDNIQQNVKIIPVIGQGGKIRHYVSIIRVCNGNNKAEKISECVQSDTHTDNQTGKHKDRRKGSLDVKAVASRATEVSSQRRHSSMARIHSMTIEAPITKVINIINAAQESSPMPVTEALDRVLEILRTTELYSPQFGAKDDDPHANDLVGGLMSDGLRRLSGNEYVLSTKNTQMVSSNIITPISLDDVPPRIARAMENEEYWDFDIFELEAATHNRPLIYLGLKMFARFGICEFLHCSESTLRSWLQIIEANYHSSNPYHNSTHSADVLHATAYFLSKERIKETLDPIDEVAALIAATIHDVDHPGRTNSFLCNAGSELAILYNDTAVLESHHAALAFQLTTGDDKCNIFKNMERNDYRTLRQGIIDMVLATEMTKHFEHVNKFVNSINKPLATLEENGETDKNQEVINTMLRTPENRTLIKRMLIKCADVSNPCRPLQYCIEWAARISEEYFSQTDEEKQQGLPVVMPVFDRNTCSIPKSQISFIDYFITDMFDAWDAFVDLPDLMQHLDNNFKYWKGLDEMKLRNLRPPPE

[17] = Volume of distribution in dog; type: ADME, organism-based, Canis lupus familiaris; conditions: in vivo
Procedure, shortened: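 Volume of distribution expressed in L/kg.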

[18] = biological target: 3',5'-cyclic-AMP phosphodiesterase 4B (Homo sapiens, UniProt Q07343); experiment: Inhibition of PDE4B
[19] = biological target: Dual specificity calcium/calmodulin-dependent 3',5'-cyclic nucleotide phosphodiesterase 1C (Homo sapiens, UniProt Q14123); experiment: Inhibition of PDE1C
[20] = Inhibition of PDE9
Acetylcholinesterase = Acetylcholinesterase (Homo sapiens, UniProt P22303); experiment: Inhibition of acetylcholinesterase
[21] = biological target: Dual specificity calcium/calmodulin-dependent 3',5'-cyclic nucleotide phosphodiesterase 1A (Homo sapiens, UniProt P54750); experiment: Inhibition of PDE1A
Chain of Dual specificity calcium/calmodulin-dependent 3',5'-cyclic nucleotide phosphodiesterase 1A (P54750 whole entry): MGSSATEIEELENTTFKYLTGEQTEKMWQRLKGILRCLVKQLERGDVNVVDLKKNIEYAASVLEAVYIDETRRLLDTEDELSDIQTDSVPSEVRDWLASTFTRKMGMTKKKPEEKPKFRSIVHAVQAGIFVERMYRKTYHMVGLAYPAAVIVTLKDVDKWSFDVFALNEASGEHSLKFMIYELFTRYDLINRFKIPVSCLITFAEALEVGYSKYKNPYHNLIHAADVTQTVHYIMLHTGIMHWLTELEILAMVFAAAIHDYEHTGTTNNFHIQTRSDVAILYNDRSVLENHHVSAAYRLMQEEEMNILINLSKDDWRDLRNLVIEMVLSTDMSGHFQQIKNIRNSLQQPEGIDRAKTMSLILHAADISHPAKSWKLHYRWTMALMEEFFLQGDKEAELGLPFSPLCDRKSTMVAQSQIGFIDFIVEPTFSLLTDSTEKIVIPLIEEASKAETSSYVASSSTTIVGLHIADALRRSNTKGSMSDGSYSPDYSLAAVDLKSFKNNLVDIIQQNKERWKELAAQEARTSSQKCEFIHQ

[22] = Oral bioavailability in rat at 2 mg/kg; type: ADME, organism-based; conditions: in vivo
CYP2D6 = CYP2D6 (Homo sapiens, UniProt P10635); experiment: Inhibition of CYP2D6 at 3 uM; type: ADME
[23] = biological target: High affinity 3',5'-cyclic-AMP phosphodiesterase 7A (Homo sapiens, UniProt Q13946); experiment: Inhibition of PDE7A
Rattus norvegicus [24] = organism: Rattus norvegicus; experiment: Unbound volume of distribution in rat; type: ADME, organism-based; conditions: in vivo
[25] = Solubility of the compound at pH 6.5; type: physicochemical; conditions: buffer
[26] = Inhibition of PDE2
[27] = biological target: cGMP-inhibited 3',5'-cyclic phosphodiesterase 3B (Homo sapiens, UniProt Q13370); experiment: Inhibition of PDE3B
Chain of cGMP-inhibited 3',5'-cyclic phosphodiesterase 3B (Q13370 whole entry): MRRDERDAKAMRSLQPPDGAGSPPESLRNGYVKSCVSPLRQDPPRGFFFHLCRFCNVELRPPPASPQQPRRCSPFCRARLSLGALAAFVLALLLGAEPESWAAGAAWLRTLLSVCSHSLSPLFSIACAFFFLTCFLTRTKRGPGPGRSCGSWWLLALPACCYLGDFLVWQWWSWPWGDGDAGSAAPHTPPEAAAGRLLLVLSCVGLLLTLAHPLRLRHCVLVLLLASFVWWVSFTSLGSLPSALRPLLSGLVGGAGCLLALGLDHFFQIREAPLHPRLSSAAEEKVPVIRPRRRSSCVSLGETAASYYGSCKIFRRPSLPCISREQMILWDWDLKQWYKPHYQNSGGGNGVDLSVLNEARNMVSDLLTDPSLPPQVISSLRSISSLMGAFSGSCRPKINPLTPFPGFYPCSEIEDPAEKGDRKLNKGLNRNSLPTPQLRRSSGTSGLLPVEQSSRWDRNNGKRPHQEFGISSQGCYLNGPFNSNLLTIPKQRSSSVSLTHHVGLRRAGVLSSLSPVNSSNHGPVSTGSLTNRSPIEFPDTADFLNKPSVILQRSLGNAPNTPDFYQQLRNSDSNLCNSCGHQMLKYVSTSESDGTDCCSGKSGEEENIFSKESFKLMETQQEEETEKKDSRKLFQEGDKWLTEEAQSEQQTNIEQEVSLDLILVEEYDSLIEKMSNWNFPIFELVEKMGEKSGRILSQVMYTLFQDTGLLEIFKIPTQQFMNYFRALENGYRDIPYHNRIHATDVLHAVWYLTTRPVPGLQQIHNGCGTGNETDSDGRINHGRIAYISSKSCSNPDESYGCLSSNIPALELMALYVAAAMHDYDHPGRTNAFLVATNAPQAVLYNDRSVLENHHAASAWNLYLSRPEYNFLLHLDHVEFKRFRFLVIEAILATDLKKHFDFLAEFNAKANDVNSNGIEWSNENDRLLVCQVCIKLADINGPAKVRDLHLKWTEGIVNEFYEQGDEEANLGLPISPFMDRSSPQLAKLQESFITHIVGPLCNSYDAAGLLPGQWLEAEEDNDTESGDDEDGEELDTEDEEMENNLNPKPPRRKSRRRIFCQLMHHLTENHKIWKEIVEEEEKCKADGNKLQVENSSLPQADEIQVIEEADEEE

With `CCCOCCn1c(=O)nc(NCCN2CCOCC2)c2cnc(-c3ccc(OC)nc3)cc21` the Ratio IC50 [1] was 9050, the IC50 [2] was 0.08 nM and the Ratio IC50 [3] was 334.

`CCCOCCn1c(=O)nc(NC2CCC(C(=O)O)CC2)c2nnc(-c3ccc(OC)nc3)cc21` (stereo unspecified) gave a Ratio IC50 [1] of 541, an IC50 [2] of 0.02 nM and a Ratio IC50 [3] of 246.

Molecule `COc1ccc(-c2cc3c(nn2)c(NCC(=O)N(C)C)nc(=O)n3CCOCC(F)(F)F)cn1` has a Ratio IC50 [1] of 4170, an IC50 [2] of 0.38 nM and a Ratio IC50 [3] of 2200.

`CCCOCCn1c(=O)nc(NCCO)c2nnc(-c3ccc(OC)nc3)cc21` gave a Ratio IC50 [1] of 240, an IC50 [2] of 0.22 nM and a Ratio IC50 [3] of 290.

Work on `CCCOCCn1c(=O)nc(NCCC(=O)O)c2nnc(-c3ccc(OC)nc3)cc21` yielded a Ratio IC50 [1] of 250, an IC50 [2] of 0.05 nM and a Ratio IC50 [3] of 139.

For `CCCOCCn1c(=O)nc(NC2CCC(O)CC2)c2nnc(-c3ccc(OC)nc3)cc21` (stereo unspecified), the IC50 [4] was > 2000 nM, the Activity (Rattus norvegicus [5]) was 20 mmHg and the IC50 [6] was > 2000 nM. The inhibition at 3 µM (CYP2C9) was 9%, the clearance [7] was 1.6 mL/min/kg and the clearance [8] was 2.4 mL/min/kg. For the same molecule, the IC50 [9] was > 2000 nM, the IC50 (Adenosine receptor A1) was 440 nM and the IC50 [10] was > 2000 nM. For the same molecule, the IC50 [11] was > 2000 nM, the Vd [12] was 0.6 L/kg and the inhibition at 3 µM (CYP3A4) was 23%. The remaining at 1 h [13] was 72%, the IC50 [14] was > 2000 nM and the IC50 [15] was > 2000 nM. The IC50 [16] was > 2000 nM, the Vd [17] was 0.3 L/kg and the IC50 [18] was > 2000 nM. The IC50 [19] was > 2000 nM, the IC50 [20] was > 2000 nM and the IC50 (Acetylcholinesterase) was 5600 nM. The IC50 [21] was > 2000 nM, the bioavailability [22] was 85% and the inhibition at 3 µM (CYP2D6) was 5%. The IC50 [23] was > 2000 nM, the Vdu (Rattus norvegicus [24]) was 4.8 L/kg and the Ratio IC50 [1] was 741. The IC50 [2] was 0.02 nM, the solubility [25] was > 100 µM and the IC50 [26] was > 2000 nM. For the same molecule, the Ratio IC50 [3] was 108 and the IC50 [27] was > 2000 nM.

In the case of `CCCOCCn1c(=O)c(NC2CCC(O)CC2)nc2ncc(-c3ccc(OC)nc3)cc21` (stereo unspecified), the Ratio IC50 [1] is reported as 675 and the Ratio IC50 [3] is reported as 48.

`CCCOCCn1c(=O)nc(NC2CCC(O)CC2)c2cnc(-c3ccc(OC)nc3)cc21` (stereo unspecified) gave a Ratio IC50 [1] of 3950, an IC50 [2] of 0.05 nM and a Ratio IC50 [3] of 675.

Molecule `CCCOCCn1c(=O)nc(NCCN2CCOCC2)c2nnc(-c3ccc(OC)nc3)cc21` has a Ratio IC50 [1] of 6820, an IC50 [2] of 0.09 nM and a Ratio IC50 [3] of 573.

For `CCCOCCn1c(=O)nc(N2CCN(CCO)CC2)c2ncc(-c3ccc(OC)nc3)cc21`, the Ratio IC50 [1] was > 1220, the IC50 [2] was 1.64 nM and the Ratio IC50 [3] was 381.

`CCCOCCn1c(=O)nc(NCCOC(C)C)c2cnc(-c3ccc(OC)nc3)cc21` showed a Ratio IC50 [1] of 9560, an IC50 [2] of 0.1 nM and a Ratio IC50 [3] of 450.

In the case of `CCCOCCn1c(=O)c(N2CCN(CCO)CC2)nc2cnc(-c3ccc(OC)nc3)cc21`, the Ratio IC50 [1] is reported as 2460 and the Ratio IC50 [3] is reported as 157.

For `COc1ccc(-c2cc3c(nn2)c(NC2CCC(O)CC2)nc(=O)n3CCOCC(F)(F)F)cn1` (stereo unspecified), the IC50 [2] was 0.04 nM.

`CCCOCCn1c(=O)nc(N[C@H](C)C(=O)O)c2nnc(-c3ccc(OC)nc3)cc21` gave a Ratio IC50 [1] of 76, an IC50 [2] of 0.13 nM and a Ratio IC50 [3] of 110.

With `CCCOCCn1c(=O)c(N2CCN(CCO)CC2)nc2ncc(-c3ccc(OC)nc3)cc21` the Ratio IC50 [1] was 1770, the IC50 [2] was 0.35 nM and the Ratio IC50 [3] was 245.

Molecule `CCCOCCn1c(=O)nc(N2CCN(CC(=O)O)CC2)c2nnc(-c3ccc(OC)nc3)cc21` has a Ratio IC50 [1] of 1330, an IC50 [2] of 0.1 nM and a Ratio IC50 [3] of 143.

`CCCOCCn1c(=O)nc(N[C@@H]2CCCC[C@@H]2C(=O)O)c2nnc(-c3ccc(OC)nc3)cc21` (racemic) showed a Ratio IC50 [1] of 296, an IC50 [2] of 0.02 nM and a Ratio IC50 [3] of 110.
